Source: PubChem BioAssay (Johns Hopkins Ion Channel Center)
MrgX1 antag: blocks BAM8-22 activation of human MrgX1 receptor | MRGX1-HEK293 calcium flux, Fluo-4, BAM8-22 antagonism; hits give low values | B-score at 10 µM | actives 1.3% (n = 310,000);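 active = calcium-response B-score plate-corrected more than 3 library SD below zero, starting fluorescence within 5 deviations, no agonist response on first addition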;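 note: peak minus trough fluorescence over baseline after final BAM8-22 challenge near maximal dose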
Target sequence (Q96LB2 whole entry, looked up): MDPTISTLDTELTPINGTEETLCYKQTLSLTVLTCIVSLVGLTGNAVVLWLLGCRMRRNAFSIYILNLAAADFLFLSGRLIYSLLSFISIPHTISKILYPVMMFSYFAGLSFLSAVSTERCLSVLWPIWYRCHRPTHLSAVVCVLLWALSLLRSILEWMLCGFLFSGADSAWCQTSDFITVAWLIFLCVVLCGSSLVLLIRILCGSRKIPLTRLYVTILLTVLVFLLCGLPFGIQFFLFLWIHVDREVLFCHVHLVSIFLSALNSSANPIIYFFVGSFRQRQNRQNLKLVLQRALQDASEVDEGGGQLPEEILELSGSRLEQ
MrgX1 allo act: allosterically activates human MrgX1 receptor signaling; Q96LB2; actives 0.63% (n = 310,000); AID 588675; B-score at 10 µM; MrgX1-HEK293, Fluo-4 calcium flux, FDSS; hits give high values;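 active = plate-corrected calcium response at least 3 library SD above typical, normal starting fluorescence, not activating the receptor alone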;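 note: compound read alongside a low EC10 to EC30 dose of BAM8-22 agonist; peak minus trough fluorescence over baseline measured at the second addition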
RGS4 pot: potentiators or activators of RGS4; HEK293 M3R/inducible RGS4, carbachol calcium flux Fluo4; hits give low values; B-score at 10 µM; actives 0.92% (n = 310,000);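 active = B-score of the integrated calcium signal more than 4 SD below the library mean, with starting fluorescence not abnormally high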;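 note: negative B-score means reduced calcium response which marks RGS4 activation or potentiation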
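Test system: HEK293 cells with stable M3R and inducible RGS4; also added: carbachol at ECmax as muscarinic agonist stimulus; schedule: dye loading 30 min 37 °C, buffer rest 30 min RT; technique: kinetic calcium fluorescence imaging with Fluo4-AM dye, 2 µM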
MrgX1 ag: activates human MrgX1 receptor signaling; Q96LB2; MrgX1-HEK293 cells, Fluo-4 calcium fluorescence, agonist mode; hits give high values; B-score at 10 µM; actives 0.44% (n = 310,000); AID 588627;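 active = calcium response B-score plate-corrected fluorescence ratio at least 3 library SD, with starting fluorescence B-score inside 5 SD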
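Material: HEK293 cells stably expressing human MrgX1 receptor | Quantity: 15,000 cells per well | Times: Cells plated overnight, dye loaded 0.5 h 37 °C, 0.5 h room temperature | Measured by: Kinetic Fluo-4 NW fluorescence of intracellular calcium | Control set: Positive and negative controls per plate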
RGS4 block: human RGS4 inhibition | AID 463165 | B-score at 10 µM | actives 0.45% (n = 310,000) | HEK293 M3R/RGS4 inducible, Fluo-4 calcium flux; hits give high values; triggered by carbachol at its EC20 | P49798;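 active = B-score, a plate-corrected calcium signal, over three deviations above library mean, with baseline fluorescence within five deviations of library mean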;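 note: RGS4 expression induced by doxycycline in cells with stable M3 receptor; B-score is computed from the integrated fluorescence ratio over baseline after carbachol; higher B-score means a larger calcium signal and so more RGS4 inhibition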
Target sequence (P49798 whole entry, looked up): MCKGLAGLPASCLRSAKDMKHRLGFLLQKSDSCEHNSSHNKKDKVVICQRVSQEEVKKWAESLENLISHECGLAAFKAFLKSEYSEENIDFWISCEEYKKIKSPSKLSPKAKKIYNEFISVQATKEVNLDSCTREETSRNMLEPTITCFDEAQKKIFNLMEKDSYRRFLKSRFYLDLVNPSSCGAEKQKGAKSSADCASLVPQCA
MrgX1 antag conf: human MrgX1 receptor antagonism, re-confirmation screen. AID 602420. remaining BAM8-22 calcium response % of control (hits give low values), % at 10 µM. actives 19% (n = 2,300). MrgX1-HEK293, BAM8-22 calcium flux, Fluo-4; hits give low values. shares compounds with MrgX1 antag;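 active = remaining agonist calcium response no higher than 100% minus 3 SD of agonist-only control wells, with starting fluorescence near control levels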;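 note: agonist BAM8-22 given at a near maximal EC90 to ECmax level; peak minus minimum fluorescence divided by baseline after agonist addition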
HEK293 Ca flux: MrgX1 antagonist counter-screen hit in parental HEK293 cells. shares compounds with MrgX1 antag. Fluo-4 calcium fluorescence, FDSS. fluorescence ratio F(max-min)/F0 at 10 µM. actives 2% (n = 4,000);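 active = duplicate-averaged calcium fluorescence ratio at least three times the standard deviation of buffer wells, a nonspecific response in parental cells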
HEK293 Ca counter: counter-screen for MrgX1 allosteric activators: effect in parental HEK293 cells. shares compounds with MrgX1 antag. fluorescence ratio F(max-min)/F0 at 10 µM. parental HEK293 calcium flux, Fluo-4 fluorescence ratio; hits give high values. actives 0.4% (n = 4,000);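 active = calcium fluorescence ratio, averaged over duplicates, at least 3 SD of the buffer-well ratio, meaning a nonspecific response in receptor-free cells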;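 note: untransfected parental HEK293 lacking MrgX1 used as counterscreen for MrgX1 allosteric activators; fluorescence change taken during the second addition on a kinetic imager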
HEK293 Ca cntr2: counter-screen for MrgX1 activators: effect in parental HEK293 cells; shares compounds with MrgX1 antag; Fluo-4 calcium fluorescence (FDSS); hits give high values; fluorescence ratio F(max-min)/F0 at 10 µM; actives 8.7% (n = 4,000); AID 624115;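 active = calcium fluorescence ratio at least three times the spread of buffer wells, meaning a non-specific response in parental cells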
The depositor's hits bear a star; i = inactive; . = no result given; ! = a repeat was not active. Most compounds without a hit are left out; they make up all but 3.5% or so of the library.

SMILES | MrgX1 antag | MrgX1 allo act | RGS4 pot | MrgX1 ag | RGS4 block | MrgX1 antag conf | HEK293 Ca flux | HEK293 Ca counter | HEK293 Ca cntr2
Cc1nc(-c2ccc(C(=O)Nc3cc(S(N)(=O)=O)ccc3C)cc2)cs1 | i | i | i | i | i | . | . | . | .
Cc1sc2ncnc(N3CCC(C(=O)Nc4ccc(C#N)cc4)CC3)c2c1C | -5.33* | i | i | i | i | i | i | i | i
Cn1c(=O)n(CC(=O)NCC2CCCO2)c(=O)c2c3c(sc21)CCCC3 (centres undefined) | i | i | i | i | i | . | . | . | .
N=C1/C(=C\c2ccc(OC(=O)c3ccco3)cc2)C(=O)N=C2SC=NN12 | . | . | i | . | i | . | . | . | .
Cc1ccc(CC(=O)NCc2ccc(F)cc2)cc1 | -5.03* | i | i | i | i | i | i | i | i
Cc1ccccc1/C=C/c1nc2ccccc2c(=O)n1CCc1ccccc1 | i | i | i | i | i | . | . | . | .
CC(=O)c1cccc(NC(=O)C(C)OC(=O)C2CCC2)c1 (centres undefined) | i | i | i | i | i | . | . | . | .
CC(SCc1ccccc1)C(=O)Nc1ccccc1 (centres undefined) | i | i | i | i | i | . | . | . | .
O=C(NCCc1ccncc1)Nc1cccc(Cl)c1 | -4.56* | i | i | i | i | i | i | i | i
CSc1nc(N2CCN(c3ccccc3)CC2)cc(N2CCN(c3ccccc3)CC2)n1 | -5.52* | i | i | i | i | i | i | i | i
O=C(COc1ccccc1)Nc1nnc(-c2ccccc2Cl)o1 | -7.89* | i | i | i | i | i | i | i | i
CC(C)(C)N=C1NC(=NC(C)(C)C)c2ccccc21 | -5.02* | i | i | i | i | i | i | i | 51*
O=C(/C=C/c1ccoc1)c1ccccc1O | i | i | i | i | i | . | . | . | .
COc1ccc(C)cc1S(=O)(=O)N(CC(=O)N1CCCC1)c1ccc(C)cc1 | i | i | i | i | i | . | . | . | .
Cc1cc(C)cc(N(CC(=O)N2CCc3ccccc32)S(=O)(=O)c2c(C)noc2C)c1 | -7.25* | i | i | i | i | i | i | i | i
COc1ccc2ccccc2c1/C=N/NC(=O)c1nnn(-c2nonc2N)c1CN(C)C | i | i | i | i | i | . | . | . | .
NC(=O)C1CCN(C(=O)NC2CC(=O)N(c3ccc4c(c3)OCCO4)C2)CC1 (centres undefined) | -6.95* | i | i | i | i | i | i | i | i
CN(Cc1ccccc1)C(=O)c1cc2cc(F)ccc2[nH]1 | i | i | i | i | i | . | . | . | .
O=C(Nc1cccnc1)c1cccc(S(=O)(=O)N2CCCCC2)c1 | -6.41* | i | i | i | i | i | i | i | i
CN(CC(=O)Nc1ccc(F)cc1)C(=O)COC(=O)CSc1ccc(F)cc1 | i | i | i | i | i | . | . | . | .
COc1ccc(N(CC(=O)NCc2ccccc2)S(=O)(=O)c2c(C)nn(C)c2C)cc1 | -6.56* | i | i | i | i | i | i | i | i
O=C(NC1CCCc2c1cnn2-c1ccc(F)cc1F)c1csnn1 (centres undefined) | i | i | i | i | i | . | . | . | .
CC(CNC(=O)CCn1ccc2cc(S(=O)(=O)N3CCCC3)ccc21)c1ccccc1 (centres undefined) | i | i | i | i | i | . | . | . | .
S=C(NCc1cccnc1)Nc1cc(Cl)cc(Cl)c1 | -5.14* | i | i | i | i | 72.3%* | i | i | 58.4*
CCN(C(=O)c1ccc(S(=O)(=O)N2CCC(C)CC2)cc1)C1CCS(=O)(=O)C1 (centres undefined) | -4.65* | i | i | i | i | i | i | i | i
SMILES | MrgX1 antag | MrgX1 allo act | RGS4 pot | MrgX1 ag | RGS4 block | MrgX1 antag conf | HEK293 Ca flux | HEK293 Ca counter | HEK293 Ca cntr2
COCCCNC(=S)N1CCN(c2nc(C)nc3sc4c(c23)CCCC4)CC1 | -6.57* | i | i | i | i | i | i | i | i
C[C@]12CCC[C@H](O1)c1c(cc3c(c1O)C(=O)c1c(O)cc(O)cc1C3=O)O2 | -7.58* | i | i | i | i | i | 0.644* | i | i
COCCCNC(=O)C1CC(=O)N(C2CCCC2)C1 (centres undefined) | -4.81* | i | i | i | i | i | i | i | i
COc1ccnc2c1c(=O)n(Cc1ccc(F)cc1)c(=O)n2C | i | i | i | i | i | . | . | . | .
CCN(CC(=O)Nc1ccc(NC(C)=O)cc1)C(=O)/C=C/c1c(C)nn(-c2ccc(F)cc2)c1C | i | i | i | i | i | . | . | . | .
Cc1ccc(S(=O)(=O)N(CC(=O)Nc2ccccc2)C(=O)N2CCN(C)CC2)cc1 | i | i | i | i | i | . | . | . | .
Cn1c(=O)cc(OCC(=O)NCc2cccs2)c2ccccc21 | -7.13* | i | i | i | i | i | i | i | i
CC(=O)N1CC(C)Sc2ccc(S(=O)(=O)NCCc3ccc(C)cc3)cc21 (centres undefined) | i | i | i | i | i | . | . | . | .
Cc1ccccc1OCC(O)Cn1c(=N)n(CCN2CCOCC2)c2ccccc21 (centres undefined) | -8.47*! | i | i | i | i | i | i | i | i
CCc1ccccc1N1CC(C(=O)Nc2nccs2)CC1=O (centres undefined) | i | i | i | i | i | . | . | . | .
O=C(CCN1CCCCO1)N1CCCC(Nc2ccc(F)cc2)C1 (centres undefined) | i | i | i | i | i | . | . | . | .
Nc1nc(Cl)cc(NCCc2ccc(O)cc2)n1 | -5.83* | i | i | i | i | i | i | i | i
CCN(C(=O)CSc1ccc2ccccc2c1)C1CCS(=O)(=O)C1 (centres undefined) | -4.6* | i | i | i | i | i | i | i | i
CCNc1ccc2noc3c2c1C(=O)c1ccccc1-3 | -4.75* | i | i | i | i | i | 0.579* | i | i
CCCc1nn2c(=O)cc(CSCC(=O)Nc3ccc(OC)cc3)nc2s1 | i | i | i | i | i | . | . | . | .
Cc1cc(NC(=O)CN2C(=O)NC(C)(c3ccc(Cl)cc3)C2=O)no1 (centres undefined) | i | i | i | i | i | . | . | . | .
Cc1c(C(=O)NCC2CCCO2)oc2ccc(S(=O)(=O)N3CCCCC3)cc12 (centres undefined) | -7.22* | i | i | i | i | 84.4%* | i | i | i
